Assay results gathered from unrelated publications.
Protocols differ between the studies behind these lines.
Organism: Leishmania infantum
Observed: parasite growth

CCCCCCCCCCCCCCCCOP(=O)([O-])OCC[N+](C)(C)C
EC50 (imaging; mouse Macrophage; 5 days; intracellular, amastigote): 8.3 µM

O=C(N[C@@H](Cc1ccccc1)C(=O)c1nccs1)[C@H](Cc1ccccc1)NC(=O)N1CCOCC1
IC50 (intracellular, amastigote): > 64 µM

CCCCCCCCCCCCCCCCC#CC(=O)O
IC50 (52 h; promastigote): 50.6 µM

Fc1ccc(Nc2c(-c3cccnn3)nc3ccccn23)cc1
IC50 (intracellular, amastigote): 34.6 µM

CCCCCCCCCCCCCCCCOP(=O)([O-])OCC[N+](C)(C)C
IC50 (imaging; intracellular, amastigote): 5.28 µM

O=C(N[C@@H](CCc1ccccc1)C(=O)c1cc(-c2ccccc2)on1)[C@H](Cc1ccccc1)NC(=O)N1CCOCC1 (single isomer, unassigned)
IC50 (intracellular, amastigote): > 64 µM

c1ccc(-c2nc3n(c2-c2ccc4cccnc4c2)CCC3)nc1
EC50 (5 days; intracellular, amastigote): 3.98 µM

O=C(N[C@@H](Cc1ccccc1)C(=O)c1nc2ccccc2s1)[C@H](Cc1ccccc1)NC(=O)N1CCOCC1
IC50 (intracellular, amastigote): 12.7 µM

Cc1ccc(-c2c(-c3ccccn3)nc3n2CCC3)cc1
EC50 (5 days; intracellular, amastigote): 0.501 µM
